The source of these data is the RNAGym collection of RNA variant scans (doi:10.1126/science.aae0568).

Sequences and labels used below:
B1: tRNA (parent)
chain: GUUCCGUUGGCGUAAUGGUAACGCGUCUCCCUCCUAAGGAGAAGACUGCGGGUUCGAGUCCCGUACGGAACG

Variants at the floor of the assay were thinned out.

Variants of B1 are the subject of the data set. As to the kind of experiment: yeast fitness relative to wild type (ratio to wild type); higher = fitter; tRNA-Arg(CCU), competitive growth, 37 C, YPD. An outline of the steps:
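Start and end populations of a pooled competition were compared by 100-nucleotide paired-end sequencing of gene amplicons. The Saccharomyces cerevisiae strains carried tRNA-Arg(CCU) gene variants at the native genomic locus, synthesised with a 3% per-site mutation rate at 69 sites, and competed in YPD at 37°C for 24 hours in six parallel replicates. Darwinian fitness relative to wild type was based on the change in genotype frequencies. Genotypes required ≥ 100 starting reads, and estimates < 0.5 were set to 0.5.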
As for GUUCCGUUGGCGUAAUGGCAAGGCCUCUCCCUUCUAAGCAGAAGACUGCGGGUUCGAGUCCGGUACGGAACG [U19C C22G G25C C33U G39C C62G], the yeast fitness was no more than 0.5.

In the case of GUUACGUUGGCGUAAUGGUAACGCGUAUCCCUCCUAAAGAGAAGACUGCGGGUUCGAGUCCAGUACGGAACG [C4A C27A G38A C62A], the yeast fitness is no more than 0.5.

In the case of GUUCAGUUGGCGUAAUGGUAAGGCGUCUGCGUCCUAAGGAGAAGACUGCGGGUUCGAGUCACGUACGGAACG [C5A C22G C29G C31G C61A], the yeast fitness was determined as 0.529. Consider GUUCCGUUGCCGUAAUGGUAACGCGUCUCCUUCCUAAGGAGAAGACUGCGGGUUCGCGUCCAGUACGGAACG [G10C C31U A57C C62A], for which the yeast fitness is no more than 0.5.

Consider GUUCCGUUGGCGUAAUGGUAGCGCGUCUCCCUCCUAAGGAGAAGGCUGCGGGUUCGAGUCCCGUACGGAACG [A21G A45G], for which the yeast fitness came to 0.91. With GUUCCGUUGGCGUUAUGGUAACGCGUCUCCCUCCUACGGAGAAGAUUGCGCGUUCGAGUCCCGUAGGGAACG [A14U A37C C46U G51C C66G], the yeast fitness stood at 0.529.

As to GUUCAGUUGGCGUACUGGUAACGCGUCUCCCUCCUAAGGAGAAGACUGCGGGUUCGAGUCCCGUACGGUACG [C5A A15C A69U], the yeast fitness was determined as 0.552.

Consider GUUCCGUUGGCGUAAUGGUAACGCGUCUCCCUCCUAAGGAGAAAACUGCGGGUUCGAGUCCGGUACGGAACG [G44A C62G], for which the yeast fitness came out at 0.668. As to GUUCCGUUGGCGUAAUGUUAACGCGACUCCCUCCUAAGGAGAAGACCGCGGGUUCGAGUCCCGUACGGAACG [G18U U26A U47C], the yeast fitness was no more than 0.5. Take GUUCCGUUGGCGUAAUGGUAACGCGUCUCUCUCCUAAGGAGAAGAAUGCGGGUUCGAGUCCCGUACGGAACG [C30U C46A]: the yeast fitness is 0.982. As for GUUCCGAUCGCGUAAUCGUAACGCGUCUCCCUCCUAAGGAGAAGACUACGGGUUCGAGUCCCGUACUGAACG [U7A G9C G17C G48A G67U], the yeast fitness is no more than 0.5. As for GUUCCGUUGGCGUAAUGGUAACGGGUUCCCCUCCUAAGGAGAAGACUGCGGGUUCGAGUCCCGUACGGAACG [C24G C27U U28C], the figure is no more than 0.5; as for GUUCUGUUGGCGUAAUGGUCACGCGUCUCCCUCCUAAGGAGAAGACUGCGGGUUCGAGUCCCGUAAGGAACG [C5U A20C C66A], 0.51. On to GUUCAGUUGGGGUAAUGGUAACGCGUCUCCCUACUAAAGAGAAGAGUGCGGGUUCGAGUCCCGUACGGAUCG [C5A C11G C33A G38A C46G A70U], for which the yeast fitness was no more than 0.5. For the variant GUUCCGUUGGCGUAUUGGUAACGCGUCUCCUUCCUAAGGAGAAGAGUGCGGGUUCGAGUCCCAUGCGGAUCG [A15U C31U C46G G63A A65G A70U], the yeast fitness is no more than 0.5. With GUUCCGCUGGCGUAAUGGUAACGUGUCUCCCUCCUAAGGAGAAGACUGCGGGUUCGAGUCCCGUACGGAGCG [U7C C24U A70G], the yeast fitness was found to be 0.666. For the variant GUUCCGUUGGCGUAAUGGUAACGCGUCUCCGUCCAAAGGAGAAGACUGCGGGUUCGAGUCCCGUUCGGAACG [C31G U35A A65U], the yeast fitness was found to be 0.622.

With GUUCCGUUGGCGUAAUGGUAAGGUGUCUCCCUCCUAAGGAGAAGACUGCGGGUUCGAGUCCCGUACGGAACG [C22G C24U], the yeast fitness turned out to be 0.894. As to GUUCCGUUGGCGUGAUGGUAACACGUCUCCCUCCUAAGGUGCAGACUGCGGGUUCGACUCCCGUACGGAACG [A14G G23A A40U A42C G58C], the yeast fitness is no more than 0.5. Consider GUUCCGUUCGCGUAAUGGUAACGUGUCUCGCUCCUAAGGAGAAGACUGCGAGUUCGAGUUCCGUACGGAACG [G9C C24U C30G G51A C60U], for which the yeast fitness is no more than 0.5.

Consider GUUUCGUUGGCGUACUGGUAACGCGUCUCGCUCCUAAGGAGAAGACUGCGGGUUCGAGUCCCGUACGGUACG [C4U A15C C30G A69U], for which the yeast fitness was no more than 0.5.

On to GUUCCGUUGGCGUAAUGGUAACGCGUCUCCCUUCUAAAGAGAAGACUGUGGGUUCGAGUCACGUACGGAACG [C33U G38A C49U C61A], for which the yeast fitness is no more than 0.5.

Regarding GUUCCGUUGGCGUAAUCCUAACGCGUCUCCCUCCUAAGGAGAAGACUGCGGGUUCGAGUCCCGUACGGUACG [G17C G18C A69U], the yeast fitness is no more than 0.5. For the variant GUUCCGUUACUGUAAGGGUAACGCGUCUCCCUCCUAAGGAAAAGACUGCGGGUUCGAGUCCCGUACGGAACG [G9A G10C C11U U16G G41A], the yeast fitness turned out to be 0.597. GUUCUGUUGGCGUAAUGGUAACACGUCUCCCUCCUAAGGAGAAGACUGCGGGUUCGAGUCCGGUACGGAACG [C5U G23A C62G]: the yeast fitness was 0.538.

Consider GUUCCGUUGGCGUAAUGGUCUCGCGUGUCCCUCCUAAGGAGUAGACUGCGGGUUCGAGUCCCGUACGGAACG [A20C A21U C27G A42U], for which the yeast fitness is no more than 0.5. As for GUUCCGUUGGCGUAAUGGUAACGUGUCUCCCUCCUAAGGAGAAGACUGCGGGUUCGAGUCCCGUUCGGCACG [C24U A65U A69C], the yeast fitness was 0.564. For GUUCCGUUGGCGUAAUGAUAACGCGUCUCGCUCCUAUGGAGAAGACUGCGGGUUGGAGUCCCGUACGGAACG [G18A C30G A37U C55G], the yeast fitness was no more than 0.5. Take GUUCCGUUAGCGUAAUGGUAACGCGUCUCCCACCUAAGGAGAAGACUCCGGGUUCGAGUCCCGUACGGAACG [G9A U32A G48C]: the yeast fitness worked out at 0.531. With GUUCCGUUGGCCUAAUGGUAACGCAUCUCCCUCCCAAGGAGAAGACUGCGGGUUCGAGUCCCGUACGGAACG [G12C G25A U35C] the figure was 0.552; with GUUCCGUUGGCGUAAUGGUAACGCGUCUCCCUCAUAAGGAGAAGACUGCGGGUUCGAGUCCCGUACGGCACG [C34A A69C], 0.752. As for GUUUCGUUGGCGUAAUGGUAACGCGUCUCCCUCCUAAGGAGAAGACUGGGGGUUCGCGUCCCGUACGGAACG [C4U C49G A57C], the figure is no more than 0.5. Take GUUCCGUUGGCGUAAUGGUAACGCGUCUCCCUCCUAAGGAGUAGCCUGCGGGUUUGAGUCCCGUACGGCACG [A42U A45C C55U A69C]: the yeast fitness was no more than 0.5.

In the case of GUUCCGUUGGCGUAAUGGUAACGGGUCUCCCUCCUAAGGAGAAGACUGCGGGUUCGAGUCCUGUACGGAACG [C24G C62U], the yeast fitness came out at 0.562. Turning to GUUCUGUUGGCGUAAAGGUAACGCGUCUCCCUCCUAAAGAGGAGACUGCGGGUUCGAGUCCCGUACGGAACG [C5U U16A G38A A42G], the yeast fitness is no more than 0.5. Regarding GAUCCGCUGGCGUAAUGGUAACGCAUCUCCCUCCUUAGGAGAAGACUGCGGGUUCGAGUCCUGUACAGAACG [U2A U7C G25A A36U C62U G67A], the yeast fitness was no more than 0.5. For the variant GUUCCGUUGGCGUAAGGGUAACGCGUCUCCCUCCUAAGAAGAAGCCUGCGGGUUCGAGUCACGUACGGAACG [U16G G39A A45C C61A], the yeast fitness worked out at 0.617. GUUCCGUUGGCGUUAUGGUAAAGCGUCUCCCUCCUAAGGAGAGGACUGCGGCUUCGAGUCCCGUACGGAACG [A14U C22A A43G G52C]: the yeast fitness is no more than 0.5.
